Compound activity (PubChem)
Compounds with a hit are over-represented: about 2.5% of the library has one in this group of screens.
T cell HTS: modulates CD8 T cell binding to vesicles. 2C CD8+ T cell-vesicle binding, flow cytometry; active compounds read low. hit rate 0.068% among 330,000. response (vesicle binding), % at 7 µM;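 active = response, share of CD8 T cells binding vesicles, and their 90th percentile fluorescence all below set limits, cut at about 80% in these data, passing the limit was not always enough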;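 note: values below 100% mean blocked vesicle binding to the CD8+ T cells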
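Material: murine 2C transgenic CD8+ T lymphocytes / Also added: QL9-peptide-loaded Drosophila micro-vesicles bearing Ld, ICAM-1 and B7-1 / Schedule: binding step 1.5 h, 37 °C, antibody labelling 20 min, ice / Signal: flow cytometry, PE anti-B7-1 (FL2) versus Alexa647 anti-CD8 (FL8), PFA-fixed / Evaluation: percent CD8+ FL2 mean versus row control / Benchmarks: naked versus QL9-loaded vesicles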
UCH37 inh: blocks the human deubiquitinase UCH37; hit rate 0.33% among 330,000; AID 588478; inhibition, % (no concentration beside the values); purified proteasome/UCH37, Ub-AMC cleavage fluorescence;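 active = mean inhibition over replicate wells above about 20%, limit read from the data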;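 note: 0% = compound-free wells with enzyme and 100% = wells lacking proteasome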
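system = Proteasome-associated human UCH37 deubiquitinase | amount = 0.15 nM proteasome as dispensed | medium = pH 7.4 Tris-HCl (50 mM) with ovalbumin, ATP-MgCl2, DTT | incubation = 30 min preincubation with enzyme, 25 min cleavage at room temperature | detection = AMC fluorescence 355/460 nm | read-out basis = percent inhibition | controls = no-proteasome and no-compound wells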
Rce1 inh: blocks yeast Ras-converting enzyme; Q03530; yeast membranes, quenched prenylated peptide cleavage fluorescence; calls only; hit rate 0.27% among 290,000;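 active = fall in fluorescence gain of 50% or more versus controls, with final raw signal at or below 3038400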;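 note: plate controls were neutral control wells for no effect and wells lacking membranes for full effect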
Target sequence (Q03530 whole entry, looked up): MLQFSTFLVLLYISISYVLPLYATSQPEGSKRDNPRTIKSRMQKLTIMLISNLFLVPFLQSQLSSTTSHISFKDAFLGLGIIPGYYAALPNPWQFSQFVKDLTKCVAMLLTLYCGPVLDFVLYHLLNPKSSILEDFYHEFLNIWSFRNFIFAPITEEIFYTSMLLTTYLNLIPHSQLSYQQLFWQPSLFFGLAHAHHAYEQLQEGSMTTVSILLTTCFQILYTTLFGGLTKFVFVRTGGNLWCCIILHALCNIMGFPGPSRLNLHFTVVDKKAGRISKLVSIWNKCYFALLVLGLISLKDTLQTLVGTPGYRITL
MEKK3 PB1 HTS: raises or lowers MEK5 binding to the human MEKK3 PB1 domain; binding response (% of control), % at 10 µM; Q99759; hit rate 1.4% among 290,000; AID 1529; bead-based flow cytometry, Alexa488-MEK5 binding to MEKK3; actives lie on both sides; 0 = blocked by unlabeled MEK5, 100 = vehicle;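 active = binding response more than 3 SD above or below the average of its plate-row segment, actives on both sides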;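 note: Alexa488 bead fluorescence after subtracting the streptavidin-only scavenger bead signal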
MEKK2mut PB1 HTS: signal of MEK5 binding to mutant human MEKK2 PB1 domain; hit rate 0.35% among 290,000; bead flow cytometry, Alexa488-MEK5 binding to MEKK2 mutant; percent response, % at 10 µM; AID 1530; in the data active = percent response above about 24%, passing the limit was not always enough
MEKK2 WT-MEK5: raises or lowers MEK5 binding to wildtype human MEKK2 PB1 domain; Q9Y2U5; bead flow cytometry, Alexa488-MEK5 binding to MEKK2 WT; actives lie on both sides; binding response (% of control), % at 10 µM; hit rate 1.1% among 290,000; AID 1531; in the data active = binding response below about 67% or above about 130%
MEKK2wt confirm: raises or lowers MEK5 binding to wildtype human MEKK2, retest | shares compounds with MEKK3 PB1 HTS | bead flow cytometry, Alexa488-MEK5 binding to MEKK2 WT; actives lie on both sides | binding response (% of control), % at 10 µM | hit rate 2.4% among 5,900 | AID 1892; in the data active = binding response below about 16% or above about 210%; inactive = in between
MEKK2mut-MEK5: signal of MEK5 binding to mutant human MEKK2, retest. shares compounds with MEKK3 PB1 HTS. bead flow cytometry, Alexa488-MEK5 binding to MEKK2 mutant. percent response, % at 10 µM. hit rate 2% among 5,900. AID 1893; in the data active = percent response mostly above about 71%, no sharp cut-off; inactive = mostly below about 38%;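 note: higher means compound restores mutant binding toward wildtype level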
MEKK3-MEK5 inh: MEKK3-MEK5 PB1 inhibition, single concentration confirmation; shares compounds with MEKK3 PB1 HTS; bead flow cytometry, Alexa488-MEK5 binding to MEKK3; active compounds read low; binding response (% of control), % at 10 µM; hit rate 1.8% among 5,900; AID 1894;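 active = binding response below 72% of control, or above a set upper limit, though filed actives all read lower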;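 note: 100% = DMSO only wells and 0% = binding blocked by excess unlabeled MEK5; lower values mean stronger disruption of MEK5 binding to MEKK3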
* = called active by the depositor; i = inactive; · = not tested or not shown; [ ] = another dose, or the depositor's remark.

SMILES	T cell HTS	UCH37 inh	Rce1 inh	MEKK3 PB1 HTS	MEKK2mut PB1 HTS	MEKK2 WT-MEK5	MEKK2wt confirm	MEKK2mut-MEK5	MEKK3-MEK5 inh
CC1=CC(C)(C)C(C(=O)O)C(C(=O)O)C1 (stereo not given)	622	4	i	141*	10	136*	112	19	88
CCCn1c(-c2ccc(C(=O)OC)cc2)nc2c1c(=O)[nH]c(=O)n2Cc1ccccc1	618	-262	i	98	1	96	·	·	·
Cc1cccc(Nc2ncnc3c2cnn3C)c1	152	0	i	97	-9	89	·	·	·
O=C1c2ccccc2C(=O)N1CCCCSc1nc2ccccc2c(=O)n1CCCN1CCOCC1	121	3	i	143*	6	135	107	-1	102
O=C(CNc1cc(S(=O)(=O)N2CCCC2)ccc1OCC(F)(F)F)Nc1ccc(SC(F)F)cc1	42	2	i	144*	1	115	90	-13	100
CCOC(=O)C(=NNc1ccc(Cl)cc1)S(=O)(=O)c1ccc(Cl)cc1	·	2	·	·	·	·	·	·	·
CC1CCCCN1C(=O)CNCc1ccc(F)cc1 (stereo not given)	83	0	i	94	14	97	·	·	·
COC(=O)NN=C(C)c1ccccc1OC(F)F	·	3	·	·	·	·	·	·	·
CON=Cc1cn(-c2ccc(Cl)cc2)nn1	·	-2	·	·	·	·	·	·	·
COc1ccc(OCC(=O)Nc2nc3c(s2)CCCC3)cc1	i	2	i	104	5	111	·	·	·
C=CCNc1nc(NCc2ccccc2)c(C#N)c2c1CN(C)CC2	213	-46	i	104	9	121	·	·	·
CCN(CC)c1ccc(/C=C/c2nc3ccccc3s2)cc1	589	·	i	98	2	81	·	·	·
O=C(CNS(=O)(=O)c1cccs1)NCc1ccc(F)cc1	240	1	·	142*	6	130	102	1	102
Cc1cc(Cl)ccc1NC(=S)N(CCCN1CCOCC1)Cc1cccs1	88	-1	i	128*	0	106	108	3	105
CC1(C)Cc2c(ccc3ccccc23)C(c2cc3ccccc3oc2=O)=N1	508	3	i	99	-5	95	·	·	·
O=C(CNC(=O)c1cccc(Br)c1)N/N=C/c1cc(Br)cc(Br)c1O	198	·	i	151*	22	123	108	4	105
O=C(CC1NCCc2ccccc21)Nc1ccc(Oc2ccccc2)cc1 (stereo not given)	523	2	i	118	25	160*	123	9	93
COc1cc(NC(=O)Cn2c(=O)n(CC3CCCO3)c(=O)c3ccccc32)cc(OC)c1 (stereo not given)	109	3	i	138*	0	113	116	14	109
COc1ccccc1NS(=O)(=O)c1ccc(C(N)=O)cc1	414	4	i	28*[inhibitor]	-76	35*[inhibitor]	99	-2	99
CC(=O)Nc1nnc(C2=COCCO2)o1	762	5	i	58*[inhibitor]	-4	78	101	-1	99
